Shown is part of a subset that was picked to be rich in hits.
HUVEC inhibit: inhibitors of HUVEC proliferation, primary screen, cell-based, 384-well | CellTiter-Glo luminescence, 72 h; active compounds read low | viability, % at 10 µM (by protocol) | 86,000 tested, 1.1% active;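 active means viability at or below 30%; inactive means viability above 30%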
bCat KO growth: primary screen for growth suppressors in beta-catenin knockout HCT116 cells (colon tumor, human); HCT116 beta-catenin knockout viability, CellTiter-Glo, 60 h; active compounds read low; viability, % at 10 µM; 140,000 tested, 1.5% active;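 active means viability at or under a set limit, the compound median less 4 SD, cut at about 6% in these data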
PTEN del growth: growth suppression of PTEN-null HCT116, primary screen, cell-based, CellTiter-Glo; HCT116 PTEN-null viability, 60 h; active compounds read low; viability, % at 10 µM; 140,000 tested, 1.2% active;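 active means viability at or below a set limit, 4 SD under the median of all tested compounds, cut at about 3.7% in these data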;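 further: PTEN knockout HCT116 line with beta catenin targeted HCT116 as companion control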
H69AR growth 86K: proliferation blockers of H69AR lung cancer cells, primary screen, cell-based, human, 86K library; 85,000 tested, 6% active; viability, % at 10 µM; H69AR lung tumor viability, ATP luminescence, 72 h; active compounds read low; AID 598, 2007;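 active means viability at or below 40%; inactive means viability above 40%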;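 further: multidrug resistant small cell line overexpressing MRP-1 efflux transporter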
Fibroblast inh: antiproliferative effect on LL 47 fibroblasts – human, LL 47 cells, CellTiter-Glo luminescence, primary screen; LL 47 human lung fibroblast viability, ATP luminescence; active compounds read low; viability, % at 10 µM; 85,000 tested, 1.1% active;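 active means viability at or below 50% in the single dose screen; inactive means viability above 50%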;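 further: compound exposure lasted 72 h before the ATP readout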
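Material: human LL 47 lung fibroblast cells; quantity: 1,150 cells/well; medium: IMEM plus 15% FBS; doses: 0.1% DMSO in all compound wells; timing: overnight attachment after seeding, then 72 h compound exposure at 37 °C; detection: CellTiter-Glo luminescence; measure: % viability of median cell-only signal; controls: cell-only wells, no compound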
Of the large screens only hits and unclear results are named; the others gave an inactive call.

CCNc1nc(NC(C)C)nc(N(n2cnnc2)S(=O)(=O)c2ccc(C)cc2)n1	none (no result: HUVEC inhibit, H69AR growth 86K, Fibroblast inh)
O=C(NCc1ccco1)C(c1ccco1)N(CCc1ccccc1)C(=O)Cn1nnc2ccccc21 (stereo not drawn)	none
COc1ccc(C2C(=O)N(CCc3ccccc3)CC(=O)N2C2CCCC2)cc1 (stereo not drawn)	H69AR growth 86K 35.0
CN(C)CCCNC(NC(=O)c1cccs1)C(Cl)(Cl)Cl (stereo not drawn)	none (no result: HUVEC inhibit, H69AR growth 86K, Fibroblast inh)
Cc1nn(-c2ccccc2)c(Cl)c1C1C(C#N)=C(N)Oc2c1c(C)nn2-c1ccccc1 (stereo not drawn)	H69AR growth 86K 5.1
CC(C)NC(=S)N/N=C/c1cc(Br)ccc1O	none (no result: HUVEC inhibit, H69AR growth 86K, Fibroblast inh)
COc1cccc(-c2cc(C(F)(F)F)n3ncc(C(=O)NCC4CCCO4)c3n2)c1 (stereo not drawn)	none
Cc1ccc(NC(=O)/C=C/c2ccc([N+](=O)[O-])s2)c(C)c1	bCat KO growth 2.6, PTEN del growth 1.1 (no result: HUVEC inhibit, H69AR growth 86K, Fibroblast inh)
COc1ccc2[nH]c(=O)c(CN(Cc3cccs3)S(=O)(=O)c3cccc4nsnc34)cc2c1	H69AR growth 86K 3.0
Cc1ccccc1NC(=O)c1cc(C(=O)c2cc(Cl)ccc2O)cn(-c2ccccc2C)c1=O	none (no result: HUVEC inhibit, H69AR growth 86K, Fibroblast inh)
Cc1c(C(=O)OCCOC(C)C)[nH]c2c1C(=O)CC(c1ccco1)C2 (stereo not drawn)	none
O=c1oc2ccccc2nc1/C=C(O)/C=C\c1ccccc1	none (no result: HUVEC inhibit, H69AR growth 86K, Fibroblast inh)
Cc1c(C(=O)OC2CCCC2)[nH]c2c1C(=O)CC(c1ccco1)C2 (stereo not drawn)	H69AR growth 86K 28.2
CCc1c(C)c(C#N)c2nc3ccccc3n2c1NCc1ccco1	H69AR growth 86K 35.6
Fc1cc(Br)ccc1Nc1nc2ccccc2n2nnnc12	H69AR growth 86K 25
COc1ccccc1-c1nn2c(-c3ccc(C(C)(C)C)cc3)nnc2s1	HUVEC inhibit 25 (no result: bCat KO growth, PTEN del growth)
O=C(Cn1ccc(C(F)(F)F)n1)N/N=C/c1ccc2c(c1)OCO2	none (no result: HUVEC inhibit, H69AR growth 86K, Fibroblast inh)
CSCCC1NC(=O)N(CC(=O)Nc2cccc3ccccc23)C1=O (stereo not drawn)	none (no result: HUVEC inhibit, H69AR growth 86K, Fibroblast inh)
Cc1ccc2c(C)nc(SC(C(=O)c3ccccc3)c3ccccc3)nc2c1 (stereo not drawn)	none (no result: HUVEC inhibit, H69AR growth 86K, Fibroblast inh)
CC(C)(C)n1ncc2c(=O)n(CC(=O)NCc3ccccc3)cnc21	H69AR growth 86K 24
COc1ccc(Br)cc1CNc1ccc(O)cc1	H69AR growth 86K 36
COc1ccc(NC(=O)c2cccc(Cn3cc(Br)cn3)c2)cn1	none
CCOC(=O)COc1c(Br)cc(/C=C2\SC(=O)N(CC(=O)N3CCCC3)C2=O)cc1OC	none (no result: HUVEC inhibit, H69AR growth 86K, Fibroblast inh)
Cc1ccc(-c2nn(-c3ccccc3)cc2CSC(=N)N)cc1	bCat KO growth 1.1, PTEN del growth 1.0 (no result: HUVEC inhibit, H69AR growth 86K, Fibroblast inh)
O=C(N/N=C/c1c[nH]c2ccccc12)c1[nH]c2ccc(Br)cc2c1-c1ccccc1	bCat KO growth 1.3, PTEN del growth 1.2 (no result: HUVEC inhibit, H69AR growth 86K, Fibroblast inh)
Cc1ccc(N2CCn3c2nc2c3c(=O)n(CCc3ccccc3)c(=O)n2C)cc1	none (no result: bCat KO growth, PTEN del growth)
COc1cccc(-c2nnc(NC(=O)c3ccccc3Br)o2)c1	H69AR growth 86K 34 (no result: bCat KO growth, PTEN del growth)
COCCn1nnnc1C(C(C)C)N(Cc1cccnc1)Cc1cc2cc(OC)ccc2[nH]c1=O (stereo not drawn)	none
Nc1oc2ccc(F)cc2c(=O)c1C=O	none (no result: HUVEC inhibit, H69AR growth 86K, Fibroblast inh)
COc1ccc(CNCCC(c2ccc(OC(C)C)cc2)C(C)C)cc1OC (stereo not drawn)	bCat KO growth 1.2, PTEN del growth 1.3 (no result: HUVEC inhibit, H69AR growth 86K, Fibroblast inh)
CC1(C)OC(=O)N(c2ccccc2)C12C=Cc1cc(Br)ccc1O2 (stereo not drawn)	H69AR growth 86K 18.4
CCN(CC)S(=O)(=O)c1ccc(OC)c(NC(=S)Nc2ccc(C)c(C)c2)c1	none (no result: HUVEC inhibit, H69AR growth 86K, Fibroblast inh)
O=C(Nc1cccc(O)c1)c1cc(S(=O)(=O)N2CCCC2)ccc1Cl	none
N=C(N)c1ccc(OCCCCCOc2ccc(C(=N)N)cc2)cc1	none (no result: HUVEC inhibit, H69AR growth 86K, Fibroblast inh)
Cc1nnc2sc(-c3ccc(NC(=O)CSc4ccc(Cl)cc4)cc3)nn12	none
Cc1cc(C)n(-c2nnc(C)n2/N=C/c2ccco2)n1	none
CCC(/C=N/NC(=O)CCCCC(=O)N/N=C/C(CC)CC)CC	none (no result: HUVEC inhibit, H69AR growth 86K, Fibroblast inh)
CSc1nc2nccc(/C=C\c3ccccc3)n2n1	bCat KO growth 4.5 (no result: HUVEC inhibit, H69AR growth 86K, Fibroblast inh)
CCCCn1c(SCc2nc3ccccc3s2)nc2ccccc2c1=O	none (no result: HUVEC inhibit, H69AR growth 86K, Fibroblast inh)
CN(C(=O)c1ccc(C(=O)N(C)C2CCCCC2)cc1)C1CCCCC1	none (no result: bCat KO growth, PTEN del growth)
Cc1ccnc2ccc(-c3nc4ccccc4o3)cc12	HUVEC inhibit 30
Clc1ccsc1-c1csc(-c2cccnc2)n1	H69AR growth 86K 17
c1ccc(-c2cc3c(nn2)CCc2nonc2-3)cc1	none

Source: PubChem BioAssay
